Source: PMC3901018 (Chemical communications (Cambridge, England), 2014)

Key:
[1] = test system: F21T (human telomeric 21-mer) G4; assay: FRET G4 stabilisation; assay type: binding; conditions: ΔTm at 1 µM; triplicate, Esd ± 0.5 °C
How it was run: (§1)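 96-well FRET melting assay using dual-labelled oligonucleotides: human telomeric 21-mer F21T and c-KIT2 G4s, plus T-loop duplex DNA. Test compound at 1 µM. Tm shift obtained by curve fitting to the melting data, from triplicate measurements, Esd ± 0.5 °C. n/a marks unsuccessful curve fitting.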

c-KIT2 G4 = assay: FRET G4 stabilisation; assay type: binding; conditions: ΔTm at 1 µM; triplicate, Esd ± 0.5 °C
How it was run: as §1

HSP90A promoter G4 = assay: FRET G4 stabilisation; assay type: binding; conditions: ΔTm at 1 µM; triplicate, Esd ± 0.5 °C
HSP90B promoter G4 = assay: FRET G4 stabilisation; assay type: binding; conditions: ΔTm at 1 µM; triplicate, Esd ± 0.5 °C
[2] = test system: AR (androgen receptor promoter) G4; assay: FRET G4 stabilisation; assay type: binding; conditions: ΔTm at 1 µM; triplicate, Esd ± 0.5 °C
[3] = test system: duplex DNA sequence (T-loop); assay: FRET melting assay, duplex DNA control; assay type: binding; conditions: ΔTm at 1 µM, Esd ± 0.5 °C
How it was run: as §1

[4] = test system: F21T G4 versus calf thymus duplex DNA; assay: Calf thymus DNA; assay type: binding, human; conditions: 1 µM compound, calf thymus DNA competitor
How it was run: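 Competition version of the FRET melting assay. Dual-labelled F21T G4 is challenged with unlabelled calf thymus duplex DNA added at high duplex:G4 ratios. Test compound at 1 µM. Read-out is % retention of the F21T Tm shift.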

A549 (lung cancer) = assay: 96 hr SRB assay, A549; assay type: cell-based; conditions: Homo sapiens, A549, 96 h, read-out: IC50, A549
MCF7 (breast cancer) = assay: 96 hr SRB assay, MCF7; assay type: cell-based; conditions: Homo sapiens, MCF7, 96 h, read-out: IC50, MCF7
[5] = test system: ALT (transformed WI38 lung fibroblast cells); assay: 96 hr SRB assay, ALT; assay type: cell-based; conditions: Homo sapiens, WI-38, 96 h, read-out: IC50, ALT
[6] = test system: Mia-PaCa2 (pancreatic cancer); assay: 96 hr SRB assay, Mia-PaCa2; assay type: cell-based; conditions: Homo sapiens, MIA PaCa-2, 96 h, read-out: IC50, Mia-PaCa2
[7] = test system: Panc1 (pancreatic cancer); assay: 96 hr SRB assay, Panc1; assay type: cell-based; conditions: Homo sapiens, PANC-1, 96 h, read-out: IC50, Panc1
RCC4 (renal cancer) = assay: 96 hr SRB assay, RCC4; assay type: cell-based; conditions: Homo sapiens, RCC4, 96 h, read-out: IC50, RCC4
786-O (renal cancer) = assay: 96 hr SRB assay, 786-O; assay type: cell-based; conditions: Homo sapiens, 786-0, 96 h, read-out: IC50, 786-O
[8] = test system: WI38 (non-transformed lung fibroblast cells); assay: 96 hr SRB assay, WI38; assay type: cell-based; conditions: Homo sapiens, WI-38, 96 h, read-out: IC50, WI38

## CN1CCN(CCCNc2cc3c4c(c(NCCCN5CCN(C)CC5)cc5c4c2C(=O)N(CCCN2CCOCC2)C5=O)C(=O)N(CCCN2CCOCC2)C3=O)CC1 [Compound 8, 4,9-bis((3-(4-methyl-piperazin-1-yl)propyl)amino)-2,7-bis(3-morpholinopropyl) benzo-[lmn] [3,8] phenanthroline-1,3,6,8(2H,7H)-tetraone]
[1]
  FRET G4 stabilization ΔTm, F21T: 26.6 °C
c-KIT2 G4
  FRET G4 stabilization ΔTm, c-KIT2: 22.0 °C
HSP90A promoter G4
  FRET G4 stabilization ΔTm, HSP-90A: 33.1 °C
HSP90B promoter G4
  FRET G4 stabilization ΔTm, HSP-90B: 28.6 °C
[2]
  FRET G4 stabilization ΔTm, AR: 15.9 °C
[3]
  FRET ΔTm, T-loop duplex: 4.9 °C
[4]; G4:CT 1:1
  % retention of the F21T ΔTm, G4:CT 1:1: 100%
[4]; G4:CT 1:10
  % retention of the F21T ΔTm, G4:CT 1:10: 100%
[4]; G4:CT 1:300
  % retention of the F21T ΔTm, G4:CT 1:300: 27.2%
A549 (lung cancer)
  IC50: 19 nM
MCF7 (breast cancer)
  IC50: 70 nM
[5]
  IC50: 63 nM
[6]
  IC50: 11 nM
[7]
  IC50: 3 nM
RCC4 (renal cancer)
  IC50: 560 nM
786-O (renal cancer)
  IC50: 320 nM
[8]
  IC50: 230 nM
